Drawing on ChEMBL document CHEMBL1126647, “Fluorine-18-labeled progestin ketals: synthesis and target tissue uptake selectivity of potential imaging agents for receptor-positive breast tumors” (J Med Chem, 1993), this text covers Injected dose/g, relative binding affinity (RBA) and uterus/blood ratio for two compounds.

The target of experiment [1] is T1, Progesterone receptor (Rattus norvegicus) (UniProt Q63449).
T1 sequence (whole entry): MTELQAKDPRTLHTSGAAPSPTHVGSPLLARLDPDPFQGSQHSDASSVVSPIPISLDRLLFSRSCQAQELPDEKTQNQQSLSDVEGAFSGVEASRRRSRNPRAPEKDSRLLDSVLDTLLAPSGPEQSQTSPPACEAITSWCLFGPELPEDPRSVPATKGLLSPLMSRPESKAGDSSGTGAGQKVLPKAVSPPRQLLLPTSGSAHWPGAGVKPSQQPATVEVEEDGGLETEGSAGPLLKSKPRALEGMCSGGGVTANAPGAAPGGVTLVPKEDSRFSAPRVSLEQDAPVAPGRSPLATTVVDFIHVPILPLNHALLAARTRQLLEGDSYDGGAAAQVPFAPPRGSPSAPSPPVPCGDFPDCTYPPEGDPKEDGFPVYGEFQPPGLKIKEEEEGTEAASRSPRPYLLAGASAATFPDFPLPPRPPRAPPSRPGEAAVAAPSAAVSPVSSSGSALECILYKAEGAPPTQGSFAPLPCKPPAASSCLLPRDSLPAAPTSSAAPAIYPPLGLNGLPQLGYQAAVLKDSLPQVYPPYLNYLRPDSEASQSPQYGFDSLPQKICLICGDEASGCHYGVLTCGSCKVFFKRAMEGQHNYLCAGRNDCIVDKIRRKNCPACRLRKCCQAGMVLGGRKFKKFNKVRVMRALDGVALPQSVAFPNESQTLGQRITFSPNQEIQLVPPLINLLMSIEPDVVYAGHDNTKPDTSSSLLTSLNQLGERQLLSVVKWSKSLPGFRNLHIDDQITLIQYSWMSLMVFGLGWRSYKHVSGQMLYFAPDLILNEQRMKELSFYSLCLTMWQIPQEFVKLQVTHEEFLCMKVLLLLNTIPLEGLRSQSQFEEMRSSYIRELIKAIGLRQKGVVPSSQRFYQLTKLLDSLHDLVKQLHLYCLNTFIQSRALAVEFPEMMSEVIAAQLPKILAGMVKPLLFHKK
Kind of experiment: Tissue distribution in muscle 1 hr after [18F]4 injection into estrogen-primed immature rats at normal dose. It counts as functional, tissue-based. In outline: (§1)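 Female Sprague-Dawley rats, 23 days old, primed with estradiol 5 μg s.c. in 20% ethanol/sunflower oil on two days and used 24 h later. Under ether, they received 51 μCi tracer (30 Ci/mmol) iv via the tail vein in 0.1 mL 10% ethanol/saline. Killed by decapitation at 1 h; tissues weighed and gamma-counted. Results as %ID/g or tissue ratios, mean ± SD, n = 5.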

For experiment [2], the target named is T1, Progesterone receptor (Rattus norvegicus). Kind of experiment: Tissue distribution in bone 1 hr after [18F]-4 injection into estrogen-primed immature rats co-injected with uterine uptake blocker (ORG 2058). The note with it: Bone element. Type of experiment: functional, tissue-based. A digest of the protocol:
(§2)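 Blocking group: estrogen-primed immature female Sprague-Dawley rats (estradiol 5 μg s.c. ×2 days, used 24 h later). ORG 2058 18 μg was co-injected with the tracer dose iv via tail vein, 0.2 mL injection volume in 10% ethanol/saline. Killed 1 h later; tissues weighed and gamma-counted. Results as %ID/g or ratios, mean ± SD, n = 5.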

The target is the same in experiment [3]. The experiment is described as follows: Tissue distribution in bone 3 hr after [18F]4 injection into estrogen-primed immature rats. Type of experiment: functional, tissue-based. The note with it: Bone element. A digest of the protocol:
(§3)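 Immature female Sprague-Dawley rats, estradiol-primed (5 μg s.c. in 20% ethanol/sunflower oil, two successive days, used 24 h later). Tracer (30 Ci/mmol) in 10% ethanol/saline was injected iv into the tail vein under ether anesthesia. Animals were decapitated 3 h postinjection; organs weighed and gamma-counted. %ID/g, mean ± SD, n = 5.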

For experiment [4] the target is unchanged. The experiment is described as follows: Tissue distribution in brain 1 hr after [18F]-4 injection into estrogen-primed immature rats co-injected with uterine uptake blocker (ORG 2058). It counts as functional, tissue-based. In outline:
as §2

In experiment [5] the target is T2, Mineralocorticoid receptor (Rattus norvegicus) (UniProt P22199).
T2 sequence (whole entry): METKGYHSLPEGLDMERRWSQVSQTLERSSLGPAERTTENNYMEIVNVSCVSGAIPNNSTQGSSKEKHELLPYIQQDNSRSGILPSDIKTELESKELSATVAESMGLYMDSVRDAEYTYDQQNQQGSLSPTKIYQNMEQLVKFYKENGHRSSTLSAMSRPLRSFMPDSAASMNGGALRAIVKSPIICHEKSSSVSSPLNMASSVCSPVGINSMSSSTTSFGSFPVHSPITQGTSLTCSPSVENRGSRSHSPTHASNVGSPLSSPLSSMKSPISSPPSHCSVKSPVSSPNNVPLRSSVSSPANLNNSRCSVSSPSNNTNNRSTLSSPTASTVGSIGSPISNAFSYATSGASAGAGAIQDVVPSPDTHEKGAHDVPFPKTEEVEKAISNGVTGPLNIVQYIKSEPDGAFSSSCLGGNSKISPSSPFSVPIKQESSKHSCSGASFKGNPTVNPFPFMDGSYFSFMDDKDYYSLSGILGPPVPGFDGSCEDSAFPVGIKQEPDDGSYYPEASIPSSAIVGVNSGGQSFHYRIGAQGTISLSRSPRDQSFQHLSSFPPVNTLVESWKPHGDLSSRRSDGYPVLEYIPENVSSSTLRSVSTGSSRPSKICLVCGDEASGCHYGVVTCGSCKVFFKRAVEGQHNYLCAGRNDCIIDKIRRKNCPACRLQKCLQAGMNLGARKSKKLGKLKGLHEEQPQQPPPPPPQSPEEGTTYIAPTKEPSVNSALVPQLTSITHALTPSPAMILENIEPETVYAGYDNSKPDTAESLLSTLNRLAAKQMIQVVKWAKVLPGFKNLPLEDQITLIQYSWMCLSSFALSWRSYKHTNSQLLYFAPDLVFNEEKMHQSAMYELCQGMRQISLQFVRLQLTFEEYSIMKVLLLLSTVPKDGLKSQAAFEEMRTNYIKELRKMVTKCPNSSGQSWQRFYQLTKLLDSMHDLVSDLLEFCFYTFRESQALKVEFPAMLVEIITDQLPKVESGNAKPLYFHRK
Kind of experiment: Relative binding affinity (RBA) for mineralocorticoid receptor compared to aldosterone.

Experiment [6] deals with T1, Progesterone receptor (Rattus norvegicus). The experiment is described as follows: Tissue distribution in uterus 1 hr after [18F]4 injection into estrogen-primed immature rats at normal dose. It counts as functional, tissue-based. A digest of the protocol: as §1
Experiment [7] shares this target. Kind of experiment: Tissue distribution in blood 1 hr after [18F]4 injection into estrogen-primed immature rats co-injected uterine uptake blocker (ORG 2058). It counts as functional, tissue-based. A digest of the protocol: as §2
Experiment [8] has the same target. Kind of experiment: Tissue distribution in muscle 1 hr after [18F]4 injection into estrogen-primed immature rats co-injected with uterine uptake blocker (ORG2058). It counts as functional, tissue-based. In outline: as §2
Experiment [9] has the same target. Kind of experiment: Tissue distribution in lung 3 hr after [18F]4 injection into estrogen-primed immature rats. Type of experiment: functional, tissue-based. A digest of the protocol:
as §3

Experiment [10] shares this target. Kind of experiment: Tissue distribution in uterus/blood 1 hr after [18F]4 injection into estrogen-primed immature rats co-injected with uterine uptake blocker (ORG 2058). Type of experiment: functional, tissue-based. A digest of the protocol:
as §2

Experiment [11] shares this target. The experiment is described as follows: Tissue distribution in uterus 3 hr after [18F]4 injection into estrogen-primed immature rats. It counts as functional, tissue-based. A digest of the protocol:
as §3

Experiment [12] shares this target. The experiment is described as follows: Tissue distribution in blood 1 hr after [18F]4 injection into estrogen-primed immature rats at normal dose. It counts as functional, tissue-based. A digest of the protocol: as §1
Experiment [13] has the same target. The experiment is described as follows: Tissue distribution in ovaries 1 hr after [18F]4 injection into estrogen-primed immature rats at normal dose. Type of experiment: functional, tissue-based. The following applies: Female gonad. A digest of the protocol: as §1
The target is the same in experiment [14]. The experiment is described as follows: Tissue distribution in kidney 3 hr after [18F]4 injection into estrogen-primed immature rats. Type of experiment: functional, tissue-based. A digest of the protocol:
as §3

Consider `C[C@@]1(c2ccc(F)cc2)O[C@@H]2CC3C4CCC5=CC(=O)CC[C@@H]5C4CC[C@]3(C)[C@]2(C(=O)CO)O1` (stereo partly drawn), for which the Injected dose/g in experiment [1] amounted to 0.44%; in [2] it was 0.6%; in [3], 0.64%; in [4], 0.28%; in experiment [6] it was 3.65%; in experiment [7] it was 0.23%. Besides, the Injected dose/g in [8] is 0.35%; in [9] it was 0.22%; in experiment [11], 3.86%; in experiment [12], 0.26%; in experiment [13], 2.8%; in experiment [14] it was 0.45%. The compound further returned a relative binding affinity (RBA) in [5] of 140. The uterus/blood ratio in experiment [10] turned out to be 3.69.
With `CC(=O)[C@@]12O[C@](C)(c3ccc(F)cc3)O[C@@H]1CC1C3CCC4=CC(=O)CC[C@]4(C)C3CC[C@@]12C` (stereo partly drawn), the Injected dose/g in experiment [1] stood at 0.82%; in [2], 1.44%; in [3], 1.69%; in experiment [4] it was 0.55%; in [6] it was 3.08%; in experiment [7], 0.43%. In addition, the Injected dose/g in experiment [8] came to 0.76%; in [9] it was 0.91%; in [11], 2.13%; in [12], 0.47%; in experiment [13], 3.93%; in [14], 1.47%. Moreover, in experiment [5], the relative binding affinity (RBA) was 6. Also, the uterus/blood ratio in experiment [10] was determined as 3.06.
